Tests used:
Assay type in all cases: functional
SK-MEL-5 = test: Growth inhibition of human SK-MEL-5 cells at 10 uM after 48 hrs by sulforhodamine B assay; settings: SK-MEL-5, 48 h, read-out: GI
How it was run: (§1)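 Run at NCI on the 60-line panel. Cells grown in RPMI 1640 with 5% FBS and 2 mM L-glutamine, plated at 5000–40,000 cells/well by doubling time, and held 24 h at 37 °C before dosing. Drug (DMSO stock) given at a single final 10 µM in triplicate wells for 48 h. Adherent cells fixed with cold TCA (10% final), suspension cells with 16% TCA. SRB stain read at 515 nm. Percent growth from Tz, C and Ti.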

SK-MEL-28 = test: Growth inhibition of human SK-MEL-28 cells at 10 uM after 48 hrs by sulforhodamine B assay; settings: SK-MEL-28, 48 h, read-out: GI; how it was run: as §1
MDA-MB-435 = test: Growth inhibition of human MDA-MB-435 cells at 10 uM after 48 hrs by sulforhodamine B assay; settings: MDA-MB-435, 48 h, read-out: GI; how it was run: as §1
NCI-H522 = test: Growth inhibition of human NCI-H522 cells at 10 uM after 48 hrs by sulforhodamine B assay; settings: NCI-H522, 48 h, read-out: GI; how it was run: as §1
MDA-MB-468 = test: Growth inhibition of human MDA-MB-468 cells at 10 uM after 48 hrs by sulforhodamine B assay; settings: MDA-MB-468, 48 h, read-out: GI; how it was run: as §1
[1] = Growth inhibition of human SNB19 cells at 10 uM after 48 hrs by sulforhodamine B assay; settings: SNB-19, 48 h, read-out: GI; how it was run: as §1
A498 = test: Growth inhibition of human A498 cells at 10 uM after 48 hrs by sulforhodamine B assay; settings: A498, 48 h, read-out: GI; how it was run: as §1
[2] = Growth inhibition of human UO31 cells at 10 uM after 48 hrs by sulforhodamine B assay; settings: UO-31, 48 h, read-out: GI
How it was run: (§2)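 NCI-60 panel, adherent cells grown in RPMI 1640 with 5% FBS and 2 mM L-glutamine, plated at 5000–40,000 cells/well and preincubated 24 h at 37 °C, 5% CO2. 10 µM final compound from DMSO stock, triplicate wells, 48 h. Fixed with cold TCA (10% final, 60 min, 4 °C) and stained with 0.4% SRB. Absorbance read at 515 nm; growth calculated against time-zero and control wells.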

[3] = Growth inhibition of human SW620 cells at 10 uM after 48 hrs by sulforhodamine B assay; settings: SW-620, 48 h, read-out: GI; how it was run: as §2
K562 = test: Growth inhibition of human K562 cells at 10 uM after 48 hrs by sulforhodamine B assay; settings: K562, 48 h, read-out: GI; how it was run: as §1
NCI-H23 = test: Growth inhibition of human NCI-H23 cells at 10 uM after 48 hrs by sulforhodamine B assay; settings: NCI-H23, 48 h, read-out: GI; how it was run: as §1
A549 = test: Growth inhibition of human A549 cells at 10 uM after 48 hrs by sulforhodamine B assay; settings: A549, 48 h, read-out: GI; how it was run: as §1
HT-29 = test: Growth inhibition of human HT-29 cells at 10 uM after 48 hrs by sulforhodamine B assay; settings: HT-29, 48 h, read-out: GI; how it was run: as §1
ACHN = test: Growth inhibition of human ACHN cells at 10 uM after 48 hrs by sulforhodamine B assay; settings: read-out: GI; how it was run: as §1
[4] = Growth inhibition of human PC3 cells at 10 uM after 48 hrs by sulforhodamine B assay; settings: PC-3, 48 h, read-out: GI; how it was run: as §1
KM12 = test: Growth inhibition of human KM12 cells at 10 uM after 48 hrs by sulforhodamine B assay; settings: KM12, 48 h, read-out: GI; how it was run: as §1
[5] = Growth inhibition of human NCI-ADR-RES cells at 10 uM after 48 hrs by sulforhodamine B assay; settings: read-out: GI; how it was run: as §1
[6] = Growth inhibition of human SNB75 cells at 10 uM after 48 hrs by sulforhodamine B assay; settings: SNB-75, 48 h, read-out: GI; how it was run: as §1
[7] = Growth inhibition of human DU145 cells at 10 uM after 48 hrs by sulforhodamine B assay; settings: DU-145, 48 h, read-out: GI; how it was run: as §1
SR = test: Growth inhibition of human SR cells at 10 uM after 48 hrs by sulforhodamine B assay; settings: read-out: GI
How it was run: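 NCI-60 screen. Cells were grown in RPMI 1640 with 5% FBS and 2 mM L-glutamine, plated at 5000–40,000 cells/well and held 24 h at 37 °C, 5% CO2. Single 10 µM final dose from DMSO stock, triplicate wells, 48 h. Settled cells were fixed with 80% TCA (16% final) and stained with 0.4% SRB. Dye was solubilized in 10 mM Tris and read at 515 nm. Growth was calculated against time-zero and untreated wells.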

[8] = Growth inhibition of human OVCAR3 cells at 10 uM after 48 hrs by sulforhodamine B assay; settings: OVCAR-3, 48 h, read-out: GI; how it was run: as §1
M14 = test: Growth inhibition of human M14 cells at 10 uM after 48 hrs by sulforhodamine B assay; settings: M14, 48 h, read-out: GI; how it was run: as §1
[9] = Growth inhibition of human UACC62 cells at 10 uM after 48 hrs by sulforhodamine B assay; settings: UACC-62, 48 h, read-out: GI; how it was run: as §2
CCRF-CEM = test: Growth inhibition of human CCRF-CEM cells at 10 uM after 48 hrs by sulforhodamine B assay; settings: read-out: GI; how it was run: as §1
[10] = Growth inhibition of human SF295 cells at 10 uM after 48 hrs by sulforhodamine B assay; settings: SF-295, 48 h, read-out: GI; how it was run: as §1
[11] = Growth inhibition of human OVCAR8 cells at 10 uM after 48 hrs by sulforhodamine B assay; settings: OVCAR-8, 48 h, read-out: GI; how it was run: as §1
[12] = Growth inhibition of human SF268 cells at 10 uM after 48 hrs by sulforhodamine B assay; settings: SF-268, 48 h, read-out: GI; how it was run: as §1
NCI-H460 = test: Growth inhibition of human NCI-H460 cells at 10 uM after 48 hrs by sulforhodamine B assay; settings: NCI-H460, 48 h, read-out: GI; how it was run: as §1
NCI-H226 = test: Growth inhibition of human NCI-H226 cells at 10 uM after 48 hrs by sulforhodamine B assay; settings: NCI-H226, 48 h, read-out: GI; how it was run: as §1
[13] = Growth inhibition of human HOP92 cells at 10 uM after 48 hrs by sulforhodamine B assay; settings: HOP-92, 48 h, read-out: GI; how it was run: as §1
[14] = Growth inhibition of human Hs 578T cells at 10 uM after 48 hrs by sulforhodamine B assay; settings: read-out: GI; how it was run: as §1
MDA-MB-231 = test: Growth inhibition of human MDA-MB-231 cells at 10 uM after 48 hrs by sulforhodamine B assay; settings: MDA-MB-231, 48 h, read-out: GI; how it was run: as §1
[15] = Growth inhibition of human OVCAR5 cells at 10 uM after 48 hrs by sulforhodamine B assay; settings: OVCAR-5, 48 h, read-out: GI; how it was run: as §1

SMILES | inhibition of growth at 10 µM (SK-MEL-5) [%] | inhibition of growth at 10 µM (SK-MEL-28) [%] | inhibition of growth at 10 µM (MDA-MB-435) [%] | inhibition of growth at 10 µM (NCI-H522) [%] | inhibition of growth at 10 µM (MDA-MB-468) [%] | inhibition of growth at 10 µM [1] [%] | inhibition of growth at 10 µM (A498) [%] | inhibition of growth at 10 µM [2] [%] | inhibition of growth at 10 µM [3] [%] | inhibition of growth at 10 µM (K562) [%] | inhibition of growth at 10 µM (NCI-H23) [%] | inhibition of growth at 10 µM (A549) [%] | inhibition of growth at 10 µM (HT-29) [%] | inhibition of growth at 10 µM (ACHN) [%] | inhibition of growth at 10 µM [4] [%] | inhibition of growth at 10 µM (KM12) [%] | inhibition of growth at 10 µM [5] [%] | inhibition of growth at 10 µM [6] [%] | inhibition of growth at 10 µM [7] [%] | inhibition of growth at 10 µM (SR) [%] | further results
COc1ccc(Cc2nnc(Nc3ccc(NC(=O)Nc4ccc(OC)cc4)cc3)c3ccccc23)cc1 | < 30 | < 30 | < 30 | 36 | < 30 | < 30 | < 30 | < 30 | < 30 | < 30 | < 30 | < 30 | 34 | 32 | 30 | 39 | < 30 | 50 | < 30 | 39 | inhibition of growth at 10 µM [8]: < 30%; inhibition of growth at 10 µM (M14): < 30%; inhibition of growth at 10 µM [9]: < 30%; inhibition of growth at 10 µM (CCRF-CEM): 40%; inhibition of growth at 10 µM [10]: 81%; inhibition of growth at 10 µM [11]: < 30%; inhibition of growth at 10 µM [12]: < 30%; inhibition of growth at 10 µM (NCI-H460): < 30%; inhibition of growth at 10 µM (NCI-H226): < 30%; inhibition of growth at 10 µM [13]: < 30%; inhibition of growth at 10 µM [14]: 96%; inhibition of growth at 10 µM (MDA-MB-231): 46%; inhibition of growth at 10 µM [15]: < 30%
COc1ccc(Cc2nnc(Nc3ccccc3)c3ccccc23)cc1 | < 30 | < 30 | < 30 | < 30 | < 30 | < 30 | 35 | 38 | < 30 | < 30 | < 30 | < 30 | < 30 | < 30 | < 30 | < 30 | < 30 | < 30 | < 30 | 30 | inhibition of growth at 10 µM [8]: < 30%; inhibition of growth at 10 µM (M14): < 30%; inhibition of growth at 10 µM [9]: < 31%; inhibition of growth at 10 µM (CCRF-CEM): < 30%; inhibition of growth at 10 µM [10]: < 30%; inhibition of growth at 10 µM [11]: < 30%; inhibition of growth at 10 µM [12]: < 30%; inhibition of growth at 10 µM (NCI-H460): < 30%; inhibition of growth at 10 µM (NCI-H226): < 30%; inhibition of growth at 10 µM [13]: 49%; inhibition of growth at 10 µM [14]: < 30%; inhibition of growth at 10 µM (MDA-MB-231): < 30%; inhibition of growth at 10 µM [15]: < 30%
COc1ccc(Cc2nnc(Nc3ccc(NC(=O)Nc4ccccc4)cc3)c3ccccc23)cc1 | < 30 | < 30 | < 30 | 48 | < 30 | < 30 | < 30 | < 30 | < 30 | < 30 | < 30 | < 30 | < 30 | < 30 | 30 | < 30 | < 30 | < 30 | < 30 | < 30 | inhibition of growth at 10 µM [8]: < 30%; inhibition of growth at 10 µM (M14): < 30%; inhibition of growth at 10 µM [9]: < 30%; inhibition of growth at 10 µM (CCRF-CEM): 34%; inhibition of growth at 10 µM [10]: < 30%; inhibition of growth at 10 µM [11]: < 30%; inhibition of growth at 10 µM [12]: < 30%; inhibition of growth at 10 µM (NCI-H460): < 30%; inhibition of growth at 10 µM (NCI-H226): < 30%; inhibition of growth at 10 µM [13]: < 30%; inhibition of growth at 10 µM [14]: 33%; inhibition of growth at 10 µM (MDA-MB-231): 31%; inhibition of growth at 10 µM [15]: < 30%

— ChEMBL document CHEMBL3779892, “Increasing the binding affinity of VEGFR-2 inhibitors by extending their hydrophobic interaction with the active site: Design, synthesis and biological evaluation of 1-substituted-4-(4-methoxybenzyl)phthalazine derivatives” (Eur J Med Chem, 2016)
